Molecules are shown by their SMILES. ≈ marks a conversion by molar mass, not a printed value.

Here are results for five compounds from ChEMBL document CHEMBL1127066, “Discovery and structure-activity relationship of a series of 1-carba-1-dethiacephems exhibiting activity against methicillin-resistant Staphylococcus aureus” (J Med Chem, 1993).

In data set [1] the test system is Staphylococcus aureus. The data set can be described thus: Minimum inhibitory concentration against methicillin-resistant Staphylococcus aureus 430 (MRSA) in vitro using trypticase soy broth (TSB) with 4% NaCl. It counts as functional.
A short description of data set [2]: Tested against penicillin binding protein 2a (PBP2a) enzyme.
For data set [3], the system named is Staphylococcus aureus. The data set can be described thus: Minimum inhibitory concentration against homoresistant strain of Staphylococcus aureus 447 in the absence of NaCl. It counts as functional.
In data set [4] the test system is Staphylococcus aureus. The data set can be described thus: Minimum inhibitory concentration against heteroresistant strain of Staphylococcus aureus 430 in the absence of NaCl. It counts as functional.
In data set [5] the test system is Staphylococcus aureus. The data set can be described thus: Minimum inhibitory concentration against sensitive strain of Staphylococcus aureus 446 in 4% of NaCl. The class given is functional.
The test system of data set [6] is Staphylococcus aureus. The data set can be described thus: Minimum inhibitory concentration against homoresistant strain of Staphylococcus aureus 447 in 4% of NaCl. The class given is functional.
The subject of data set [7] is Staphylococcus aureus. The data set is described as follows: Minimum inhibitory concentration against sensitive strain of Staphylococcus aureus 446 in the absence of NaCl. The class given is functional.
The test system of data set [8] is Staphylococcus aureus. The data set can be described thus: Minimum inhibitory concentration against methicillin-resistant Staphylococcus aureus 430 (MRSA) in vitro using trypticase soy broth (TSB). It counts as functional.
In data set [9] the test system is Staphylococcus aureus. The data set is described as follows: Minimum inhibitory concentration against heteroresistant strain of Staphylococcus aureus 430 in 4% of NaCl. It counts as functional.
Data set [10] has as its system Staphylococcus aureus. The data set can be described thus: In vitro antimicrobial activity against Staphylococcus aureus X1.1 strain. The class given is functional.
Data set [11] relates to Staphylococcus aureus. The data set is described as follows: In vitro antimicrobial activity against Staphylococcus aureus X400 strain. It counts as functional.
Data set [12] relates to Pseudomonas aeruginosa. The data set can be described thus: In vitro antimicrobial activity against Pseudomonas X239 strain. The class given is functional.
Data set [13] deals with Pseudomonas aeruginosa. The data set is described as follows: Antimicrobial activity against Pseudomonas PS18 strain. The class given is functional.
In another data set the test system is Escherichia coli. The data set is described as follows: In vitro evaluation of antimicrobial activity against Escherichia coli EC14 strain. It counts as functional.
A further data set is filed under the species Homo sapiens. The data set can be described thus: In vitro plasma protein binding was evaluated by using Human plasma at 20 ug/mL. It counts as ADME. The method, boiled down: (§1)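 Binding was measured by ultrafiltration (Centrifree micropartition) in pooled plasma (ICR mouse, Sprague–Dawley rat, rhesus monkey or human) at a drug concentration of 20 μg/mL.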

The next data set relates to Haemophilus influenzae. The data set is described as follows: In vitro antimicrobial activity against Haemophilus influenzae C.L. strain. It counts as functional.
In data set [14] the test system is Staphylococcus epidermidis. The data set is described as follows: In vitro antimicrobial activity against Staphylococcus epidermidis 270 strain. The class given is functional.
The subject of another data set is Rhesus monkey. The data set can be described thus: In vitro plasma protein binding was evaluated by using rhesus monkey at 20 ug/mL. The class given is ADME, Macaca mulatta. The method in brief:
as §1

For data set [15], the species on record is Rattus norvegicus. The data set is described as follows: In vitro plasma protein binding was evaluated using Sprauge-Dawley rat at 20 ug/mL. The class given is ADME. The method in brief:
as §1

The species entered for a further data set is Mus musculus. The data set is described as follows: In vitro plasma protein binding was evaluated using ICR mouse at 20 ug/mL. It counts as ADME. The method, boiled down:
as §1

For data set [16], the system named is Staphylococcus aureus. The data set can be described thus: In vitro antimicrobial activity against Staphylococcus aureus S13E strain. The class given is functional.
Data set [17] has as its system Staphylococcus epidermidis. The data set can be described thus: In vitro antimicrobial activity against Staphylococcus epidermidis 222 strain. It counts as functional.
A further data set deals with Enterobacter cloacae. The data set is described as follows: In vitro evaluation of antimicrobial activity against Enterobacter cloacae EB5 strain. It counts as functional.
In another data set the test system is Streptococcus pneumoniae. The data set is described as follows: In vitro antimicrobial activity against Streptococcus pneumoniae PARK strain. The class given is functional.
The test system of another data set is Klebsiella. The data set can be described thus: In vitro antimicrobial activity against Klebsiella X26 strain. It counts as functional.
Data set [18] relates to Staphylococcus aureus. The data set is described as follows: In vitro evaluation of antimicrobial activity against 31 strains of heteroresistant Staphylococcus aureus in trypticase soy broth with 4% sodium chloride. It counts as functional.
Data set [19] in a line: Half-life determined in monkeys dosed intravenously with 30 mg/kg. The class given is ADME, organism-based. The arrangement: dose 30 mg/kg, route intravenous. The conditions noted are these: simiiformes, in vivo, iv. The method in brief:
(§2)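 Male rhesus monkeys (n = 4) received 30 mg/kg iv in 0.9% saline. Cephalic-vein plasma was sampled over 8 h, and 0–24 h cumulative urine was collected in metabolism cages into 0.1 M sodium citrate, pH 6.5. Antibacterial activity was quantified by agar well diffusion bioassay against plasma- or citrate-based standard curves. Half-life was 0.693/β from the terminal phase, and urinary recovery was % of administered dose.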

The nature of data set [20]: Percent urinary recovery (as total antibacterial activity) in monkeys dosed intravenously with 30 mg/kg. The class given is ADME, organism-based, Urine. On the set-up: dose 30 mg/kg, route intravenous. The conditions noted are these: simiiformes, in vivo, iv. The method in brief:
as §2

Data set [21] has as its system Staphylococcus aureus. The data set is described as follows: In vitro evaluation of antimicrobial activity against heteroresistant Staphylococcus aureus ST 430 strain in trypticase soy broth. The class given is functional.
The test system of data set [22] is Rattus norvegicus. The data set is described as follows: Percent urinary recovery (as total antibacterial activity) in rats dosed intravenously with 20 mg/kg. On the set-up: dose 20 mg/kg, route intravenous. It counts as ADME, organism-based, Urine. As to conditions: in vivo, iv. The method, boiled down:
(§3)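 Male Sprague–Dawley rats (n = 4) were given 20 mg/kg iv in 0.9% saline through a jugular cannula, with serial plasma samples and cumulative urine collected over 6 h. Urine was collected into 0.1 M citrate, pH 6.5, and samples were stored at -70 °C. Drug was measured by agar well diffusion bioassay (E. coli ATCC4157 or M. luteus ATCC9241) against spiked standard curves. Half-life was 0.693/β from the terminal slope, and urinary recovery was % of dose.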

Data set [23] is described as follows: Maximum concentration determined in monkeys dosed intravenously with 30 mg/kg. The class given is ADME, organism-based. The arrangement: dose 30 mg/kg, route intravenous. The conditions noted are these: simiiformes, in vivo, iv. The method, boiled down:
as §2

For data set [24], the system named is Staphylococcus aureus. The data set is described as follows: In vitro evaluation of antimicrobial activity against heteroresistant Staphylococcus aureus ST 430 strain in trypticase soy broth with 4% sodium chloride. It counts as functional.
A short description of data set [25]: Half-life determined in rats dosed intravenously with 20 mg/kg. It counts as ADME, organism-based. On the set-up: dose 20 mg/kg, route intravenous. The conditions noted are these: rat, in vivo, iv. The method in brief:
as §3

The nature of data set [26]: Maximum concentration determined in rats dosed intravenously with 20 mg/kg. The arrangement: dose 20 mg/kg, route intravenous. It counts as ADME, organism-based. As to conditions: rat, in vivo, iv. The method, boiled down:
as §3

`CCOc1ccc2ccccc2c1C(=O)N[C@@H]1C(=O)N2[C@@H]1SC(C)(C)[C@@H]2C(=O)O` [NAFCILLIN]: the MIC came to 32 µg/mL (≈ 77.2 µM) against Staphylococcus aureus [1]; 128 µg/mL (≈ 309 µM) in the data set with Staphylococcus aureus [3]; 1 µg/mL (≈ 2.41 µM) in the data set with Staphylococcus aureus [4]; 0.25 µg/mL (≈ 0.603 µM) against Staphylococcus aureus [5]; 128 µg/mL (≈ 309 µM) against Staphylococcus aureus [6]; 0.25 µg/mL (≈ 0.603 µM) in the data set on Staphylococcus aureus [7]. The MIC against Staphylococcus aureus [8] turned out to be 0.25 µg/mL (≈ 0.603 µM); against Staphylococcus aureus [9], 64 µg/mL (≈ 154 µM). The IC50 in [2] was 200 µg/mL (≈ 483 µM).
For `Nc1nc(/C(=N\OCCF)C(=O)N[C@@H]2C(=O)N3C(C(=O)[O-])=C(Sc4nncs4)CC[C@H]23)cs1.[Na+]`, the MIC in the data set with Staphylococcus aureus [10] was 0.125 µg/mL; in the data set with Staphylococcus aureus [11], 64 µg/mL; in the data set on Pseudomonas aeruginosa [12], over 128 µg/mL; against Pseudomonas aeruginosa [13], 32 µg/mL; with Escherichia coli, 0.03 µg/mL; in the data set with Haemophilus influenzae it was 0.015 µg/mL. Besides, the MIC was 0.06 µg/mL in data set [14]; 16 µg/mL in the data set on Staphylococcus aureus [16]; 0.5 µg/mL in [17]; 0.5 µg/mL with Enterobacter cloacae; under 0.008 µg/mL in the data set with Streptococcus pneumoniae; 0.015 µg/mL in the data set with Klebsiella. Further, the Bound turned out to be 36% in the data set filed under Homo sapiens, 49.1% in the data set with Rhesus monkey, 63.1% in the data set filed under Rattus norvegicus [15] and 36.2% in the data set listed under Mus musculus.
On to `COc1cccc(OC)c1C(=O)N[C@@H]1C(=O)N2[C@@H]1SC(C)(C)[C@@H]2C(=O)O` [METHICILLIN], for which the MIC against Staphylococcus aureus [10] is 2 µg/mL (≈ 5.26 µM); with Staphylococcus aureus [11], 64 µg/mL (≈ 168 µM); in the data set on Staphylococcus aureus [1] it was 256 µg/mL (≈ 673 µM); against Staphylococcus aureus [3], over 512 µg/mL; against Pseudomonas aeruginosa [12] it was over 128 µg/mL; with Pseudomonas aeruginosa [13] it was over 128 µg/mL. The MIC was over 128 µg/mL in the data set with Escherichia coli; 8 µg/mL (≈ 21 µM) with Staphylococcus aureus [4]; 4 µg/mL (≈ 10.5 µM) in the data set on Haemophilus influenzae; 1 µg/mL (≈ 2.63 µM) with Staphylococcus aureus [5]; 4 µg/mL (≈ 10.5 µM) in data set [14]; over 512 µg/mL with Staphylococcus aureus [6]. Also, the MIC with Staphylococcus aureus [16] was 8 µg/mL (≈ 21 µM); with Staphylococcus aureus [7], 1 µg/mL (≈ 2.63 µM); in data set [17], 4 µg/mL (≈ 10.5 µM); in the data set with Staphylococcus aureus [8] it was 8 µg/mL (≈ 21 µM); with Staphylococcus aureus [9] it was 256 µg/mL (≈ 673 µM); with Enterobacter cloacae, over 128 µg/mL. For the same compound, the MIC turned out to be 0.5 µg/mL (≈ 1.31 µM) with Streptococcus pneumoniae and 32 µg/mL (≈ 84.1 µM) with Klebsiella. For the same compound, in data set [2], the IC50 came to 456 µg/mL (≈ 1200 µM).
For `Nc1nc(/C(=N\OCCF)C(=O)N[C@@H]2C(=O)N3C(C(=O)[O-])=C(Sc4nc5ccccc5s4)CC[C@H]23)cs1.[Na+]`, the MIC in the data set on Staphylococcus aureus [10] was 0.125 µg/mL; with Staphylococcus aureus [11], 4 µg/mL; in the data set with Staphylococcus aureus [1], 1 µg/mL; in the data set on Pseudomonas aeruginosa [12], 16 µg/mL; against Pseudomonas aeruginosa [13] it was 128 µg/mL; in the data set on Escherichia coli it was 0.25 µg/mL. The MIC against Haemophilus influenzae was 0.03 µg/mL; in data set [14], 0.5 µg/mL; against Staphylococcus aureus [16], 4 µg/mL; in [17], 0.25 µg/mL; in the data set on Staphylococcus aureus [8], 0.5 µg/mL; against Enterobacter cloacae it was 1 µg/mL. The MIC in the data set on Streptococcus pneumoniae is under 0.008 µg/mL; with Klebsiella it was 0.03 µg/mL. Moreover, the IC50 in data set [2] was determined as 3.5 µg/mL.
Turning to `Nc1nc(/C(=N\OCCF)C(=O)N[C@@H]2C(=O)N3C(C(=O)[O-])=C(Sc4nc5cnccc5s4)CC[C@H]23)cs1.[Na+]`, the MIC against Staphylococcus aureus [10] amounted to 0.125 µg/mL; against Staphylococcus aureus [18], 2.6 µg/mL; in the data set on Staphylococcus aureus [11] it was 4 µg/mL; in the data set on Pseudomonas aeruginosa [12] it was 32 µg/mL; against Pseudomonas aeruginosa [13], 32 µg/mL; in the data set on Escherichia coli it was 0.06 µg/mL. Moreover, the MIC was determined as 0.5 µg/mL against Staphylococcus aureus [21]; 0.03 µg/mL with Haemophilus influenzae; 2 µg/mL in data set [14]; 0.5 µg/mL against Staphylococcus aureus [16]; 1 µg/mL with Staphylococcus aureus [24]; 0.5 µg/mL in [17]. Also, the MIC with Enterobacter cloacae was 1 µg/mL; in the data set with Streptococcus pneumoniae, under 0.008 µg/mL; with Klebsiella, 0.03 µg/mL. Also, the half-life amounted to 58.4 min in [19] and 35.1 min in data set [25]. Further, the Recovery in data set [20] was 46.8%; with Rattus norvegicus [22], 37.2%. Besides, the Bound was 96.6% in the data set filed under Homo sapiens, 98.5% with Rhesus monkey, 95% in the data set listed under Rattus norvegicus [15] and 88.5% in the data set listed under Mus musculus. Further, the Cmax was 343 µg/mL in data set [23] and 56.7 µg/mL in [26].
